Activity calls are given as the source filed them. The calls are words filed in the database; no cut-off is given here.
What was measured:
[1] = molecular target: NACHT, LRR and PYD domains-containing protein 3 (Mus musculus) (UniProt Q8R4B8); assay: Inhibition of NLRP3 inflammasome activation in mouse BMDM cells assessed as reduction in LPS-stimulated ASC specks formation at 50 to 200 nM pretreated for 1 hr followed by nigericin treatment for 30 mins by immunofluorescence analysis; type: cell-based; conditions: dose 50-200 nM, time 1.5 hrs
NACHT, LRR and PYD domains-containing protein 3 (Mus musculus), sequence (Q8R4B8 whole entry, the tested form may be a part): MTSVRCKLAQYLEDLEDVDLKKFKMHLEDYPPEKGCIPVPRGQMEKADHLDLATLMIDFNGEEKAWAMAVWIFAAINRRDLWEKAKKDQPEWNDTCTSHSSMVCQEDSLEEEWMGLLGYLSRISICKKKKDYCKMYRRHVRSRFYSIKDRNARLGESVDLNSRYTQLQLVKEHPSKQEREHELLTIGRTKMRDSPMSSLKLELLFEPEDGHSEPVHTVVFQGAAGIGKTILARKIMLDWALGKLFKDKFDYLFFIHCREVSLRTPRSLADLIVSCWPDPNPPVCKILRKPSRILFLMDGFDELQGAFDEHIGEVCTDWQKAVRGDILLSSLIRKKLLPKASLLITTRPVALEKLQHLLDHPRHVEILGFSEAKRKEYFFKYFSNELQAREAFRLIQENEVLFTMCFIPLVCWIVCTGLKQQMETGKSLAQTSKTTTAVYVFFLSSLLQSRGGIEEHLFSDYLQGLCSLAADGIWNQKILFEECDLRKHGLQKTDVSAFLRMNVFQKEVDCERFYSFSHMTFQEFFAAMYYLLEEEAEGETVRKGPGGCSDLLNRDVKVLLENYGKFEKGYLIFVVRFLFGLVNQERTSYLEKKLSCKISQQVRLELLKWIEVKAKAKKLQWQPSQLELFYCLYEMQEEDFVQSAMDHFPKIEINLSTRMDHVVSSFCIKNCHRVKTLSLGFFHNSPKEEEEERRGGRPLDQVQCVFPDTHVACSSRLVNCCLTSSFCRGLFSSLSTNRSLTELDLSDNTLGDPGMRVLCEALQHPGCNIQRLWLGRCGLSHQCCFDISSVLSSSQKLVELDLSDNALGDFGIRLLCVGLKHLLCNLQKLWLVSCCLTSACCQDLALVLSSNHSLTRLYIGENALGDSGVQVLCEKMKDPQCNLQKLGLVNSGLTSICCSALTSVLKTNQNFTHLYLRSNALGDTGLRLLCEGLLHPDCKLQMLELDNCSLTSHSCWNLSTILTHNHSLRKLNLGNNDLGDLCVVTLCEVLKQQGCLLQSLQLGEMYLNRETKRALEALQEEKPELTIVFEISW
Summary of the method: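 BMDMs primed with LPS 1.5 μg mL−1 for 3 h at 37 °C, compound for 1 h, nigericin 10 μM for 30 min. Fixed in 4% paraformaldehyde and permeabilized with 1% Triton X-100. Blocked in 1% BSA, primary antibody overnight at 4 °C, rhodamine secondary plus DAPI. ASC specks counted by fluorescence microscopy.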

[2] = molecular target: Signal transducer and activator of transcription 3 (Mus musculus) (UniProt P42227); assay: Inhibition of STAT3 expression in LPS-treated mouse J774.A1 cells at 50 to 200 nM treated for 1 hr by Western blot analysis; type: cell-based; conditions: dose 50-200 nM
Signal transducer and activator of transcription 3 (Mus musculus), sequence (P42227 whole entry): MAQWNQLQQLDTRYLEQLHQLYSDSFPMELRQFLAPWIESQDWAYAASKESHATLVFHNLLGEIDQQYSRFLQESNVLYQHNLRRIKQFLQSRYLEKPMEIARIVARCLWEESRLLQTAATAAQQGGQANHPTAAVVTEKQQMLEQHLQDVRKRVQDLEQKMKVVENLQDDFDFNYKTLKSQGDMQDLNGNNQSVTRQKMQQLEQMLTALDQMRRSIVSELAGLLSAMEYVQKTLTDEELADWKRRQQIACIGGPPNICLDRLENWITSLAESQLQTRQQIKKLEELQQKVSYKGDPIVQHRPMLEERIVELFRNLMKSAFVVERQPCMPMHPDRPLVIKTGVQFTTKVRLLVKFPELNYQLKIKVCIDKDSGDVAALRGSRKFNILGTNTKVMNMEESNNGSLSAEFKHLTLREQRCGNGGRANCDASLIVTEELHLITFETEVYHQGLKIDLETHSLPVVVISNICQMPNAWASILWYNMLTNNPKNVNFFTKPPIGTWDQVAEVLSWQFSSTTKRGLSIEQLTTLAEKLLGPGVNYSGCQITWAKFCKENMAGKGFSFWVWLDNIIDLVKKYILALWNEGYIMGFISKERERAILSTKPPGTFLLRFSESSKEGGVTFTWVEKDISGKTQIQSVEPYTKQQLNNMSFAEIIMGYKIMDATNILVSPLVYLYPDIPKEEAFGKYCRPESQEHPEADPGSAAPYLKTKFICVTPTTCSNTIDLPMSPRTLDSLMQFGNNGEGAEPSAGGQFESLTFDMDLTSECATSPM
Summary of the method: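 J774A.1 cells pretreated with LPS and compound, lysed in RIPA. pSTAT1, STAT1, pSTAT3, STAT3, pSTAT5 and STAT5 detected by SDS-PAGE western blot with ECL.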

Colon = assay: Downregulation of TNF-alpha level in colon tissue of DSS-induced ulcerative colitis mouse model at 0.2 to 0.6 mg/kg, ip treated every 72 hrs for 9 days by ELISA; type: functional, organism-based; conditions: dose 0.2-0.6 mg/kg, time 9.0 day
Summary of the method: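 Colitis induced with 2.5% DSS in drinking water on days 1–7, plain water days 8–9. Compound given i.p. at 0.2 and 0.6 mg kg−1 in 50% PEG300 on days 2, 5 and 8. Mice killed on day 9; colon tissue cytokines measured by ELISA. Mean ± s.e.m.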

Intestine = assay: Anti-colitis activity against DSS-induced ulcerative colitis mouse model assessed as decrease in STAT-3 level in intestinal tissue at 0.2 to 0.6 mg/kg, ip treated every 72 hrs for 9 days by Western blot analysis; type: functional, organism-based; conditions: dose 0.2-0.6 mg/kg, time 9.0 day
Summary of the method: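 DSS model (2.5% in drinking water days 1–7, water days 8–9). Dosing was i.p. at 0.2 and 0.6 mg kg−1 in 50% PEG300 on days 2, 5, 8. Intestinal tissue taken at sacrifice on day 9. Lysed in RIPA with protease inhibitor and BCA-quantified, then run on SDS-PAGE/PVDF and probed for STAT1, STAT3, STAT5 and caspase-1. ECL detection.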

Question: Which inhibition [1] does the source give for `Cc1cc(/C=C/C(=O)c2ccc(C(=O)N[C@@H](Cc3ccccc3)C(=O)N[C@@H](CC(C)C)B(O)O)cc2)cc(C)c1O` here?
Answer: The inhibition was “Active”.

Question: And the inhibition [2]?
Answer: Its inhibition is “inactive”.

Question: And the Activity (Colon)?
Answer: Its Activity is “inactive”.

Question: And the Activity (Intestine)?
Answer: Its Activity is “inactive”.
